Measured values as given in ChEMBL document CHEMBL4680111, “Target Validation and Identification of Novel Boronate Inhibitors of the Plasmodium falciparum Proteasome” (J Med Chem, 2018).
Active and inactive are the calls of the source. The calls are words filed in the database; no cut-off is given here.

How the values were obtained:
[1] = target: T1, Proteasome subunit beta type-8 (Homo sapiens, UniProt P28062); test: Inhibition of human 20S immunoproteasome beta 5 subunit chymotrypsin-like activity using fluorogenic peptide Ac-WLA-AMC as substrate in presence of PA28alpha incubated for 1 to 2 hrs by fluorescence microplate reader assay
T1 sequence (P28062 whole entry): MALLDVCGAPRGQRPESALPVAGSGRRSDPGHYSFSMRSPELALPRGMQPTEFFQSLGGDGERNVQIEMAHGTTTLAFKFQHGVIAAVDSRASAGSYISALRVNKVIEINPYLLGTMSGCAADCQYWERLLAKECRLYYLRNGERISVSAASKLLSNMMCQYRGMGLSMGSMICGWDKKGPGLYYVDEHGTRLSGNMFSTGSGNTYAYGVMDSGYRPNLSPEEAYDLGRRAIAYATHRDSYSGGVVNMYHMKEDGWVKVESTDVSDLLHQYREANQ

[2] = tested on: Plasmodium falciparum 3D7; test: Inhibition of 20S proteasome beta 5 subunit in bortezomib-resistant Plasmodium falciparum 3D7 assessed as inhibition of BMV037 probe labeling at 1 to 10 uM incubated for 1 hr by SDS-PAGE analysis; settings: dose 1-10 µM
[3] = Inhibition of Plasmodium falciparum 20S proteasome beta 1 subunit caspase-like activity using fluorogenic peptide Ac-nLPnLD-AMC as substrate in presence of PA28alpha incubated for 1 to 2 hrs by fluorescence microplate reader assay
Plasmodium falciparum [4] = test: Antiplasmodial activity against DHA-sensitive and sorbitol synchronized ring stage forms of Plasmodium falciparum Cam3.II^rev expressing K13 wild-type genotype assessed as reduction in parasitemia incubated for 3 hrs by pulse exposure based Syto-61 staining dye based flow cytometry analysis; format: functional; settings: read-out: LD50 (the source's name)
How it was run: (§1)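 Tightly synchronized early-ring parasites (1-3 h post-invasion) exposed to compound for 3 h, then viability assessed in the next cycle. Cells stained with 2 µM Syto-61 and parasitemia read by flow cytometry, normalized to untreated and kill controls (2 µM DHA, 48-72 h). Mean ± SEM of three independent experiments.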

[5] = Inhibition of Plasmodium falciparum 20S proteasome beta 2 subunit trypsin-like activity using fluorogenic peptide Ac-WLR-AMC as substrate in presence of PA28alpha incubated for 1 to 2 hrs by fluorescence microplate reader assay
[6] = target: T2, Proteasome subunit beta type-6 (Homo sapiens, UniProt P28072); test: Inhibition of human 20S constitutive proteasome beta 1 subunit caspase-like activity using fluorogenic peptide Ac-nLPnLD-AMC as substrate in presence of PA28alpha incubated for 1 to 2 hrs by fluorescence microplate reader assay
T2 sequence (P28072 whole entry): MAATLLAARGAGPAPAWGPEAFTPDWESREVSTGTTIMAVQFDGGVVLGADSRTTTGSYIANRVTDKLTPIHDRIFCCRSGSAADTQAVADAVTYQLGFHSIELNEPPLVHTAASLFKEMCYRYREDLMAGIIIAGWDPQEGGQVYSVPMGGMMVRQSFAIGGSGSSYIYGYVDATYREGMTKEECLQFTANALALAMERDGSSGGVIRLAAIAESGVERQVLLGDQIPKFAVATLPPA

Plasmodium falciparum [7] = test: Antiplasmodial activity against DHA-resistant and sorbitol synchronized ring stage forms of Plasmodium falciparum Cam3.II^R539T expressing K13 mutant assessed as reduction in parasitemia incubated for 3 hrs by pulse exposure based Syto-61 staining dye based flow cytometry analysis; format: functional; settings: read-out: LD50 (the source's name); how it was run: as §1
[8] = target: T3, Proteasome subunit beta type-8 (Homo sapiens) (UniProt P28062); test: Inhibition of human 20S immunoproteasome beta 5 subunit assessed as inhibition of BMV037 probe labeling at 1 to 10 uM incubated for 1 hr by SDS-PAGE analysis; settings: dose 1-10 µM
T3 sequence (whole entry): T1 sequence (P28062 whole entry)
How it was run: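 Purified human immuno-20S (20 nM) was incubated with compound at 37°C for 1 h, then labelled with 10 µM BMV037 at 37°C for 2 h. Samples were run on 4-12% Bis-Tris gel with MES buffer, and active subunits were visualised by Cy5 fluorescence.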

[9] = target: T4, Proteasome subunit beta type-9 (Homo sapiens, UniProt P28065); test: Inhibition of human 20S immunoproteasome beta 1 subunit caspase-like activity using fluorogenic peptide Ac-nLPnLD-AMC as substrate in presence of PA28alpha incubated for 1 to 2 hrs by fluorescence microplate reader assay
T4 sequence (P28065 whole entry): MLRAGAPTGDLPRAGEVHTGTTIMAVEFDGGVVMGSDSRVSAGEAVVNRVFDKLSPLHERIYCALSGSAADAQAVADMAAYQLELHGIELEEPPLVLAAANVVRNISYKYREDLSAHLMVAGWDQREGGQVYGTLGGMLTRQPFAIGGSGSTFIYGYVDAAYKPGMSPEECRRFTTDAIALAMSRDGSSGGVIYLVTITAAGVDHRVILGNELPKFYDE

[10] = target: T5, Proteasome subunit beta type-10 (Homo sapiens, UniProt P40306); test: Inhibition of human 20S immunoproteasome beta 2 subunit trypsin-like activity using fluorogenic peptide Ac-WLR-AMC as substrate in presence of PA28alpha incubated for 1 to 2 hrs by fluorescence microplate reader assay
T5 sequence (P40306 whole entry): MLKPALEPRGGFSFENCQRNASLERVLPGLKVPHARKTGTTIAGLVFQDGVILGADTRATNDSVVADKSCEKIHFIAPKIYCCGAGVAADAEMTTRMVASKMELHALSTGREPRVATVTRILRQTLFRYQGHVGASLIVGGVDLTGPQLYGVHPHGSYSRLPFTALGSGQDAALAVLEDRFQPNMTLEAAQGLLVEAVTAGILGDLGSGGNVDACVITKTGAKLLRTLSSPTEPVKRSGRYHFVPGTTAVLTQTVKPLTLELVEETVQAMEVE

[11] = target: T6, Proteasome subunit beta type-7 (Homo sapiens, UniProt Q99436); test: Inhibition of human 20S constitutive proteasome beta 2 subunit trypsin-like activity using fluorogenic peptide Ac-WLR-AMC as substrate in presence of PA28alpha incubated for 1 to 2 hrs by fluorescence microplate reader assay
T6 sequence (Q99436 whole entry): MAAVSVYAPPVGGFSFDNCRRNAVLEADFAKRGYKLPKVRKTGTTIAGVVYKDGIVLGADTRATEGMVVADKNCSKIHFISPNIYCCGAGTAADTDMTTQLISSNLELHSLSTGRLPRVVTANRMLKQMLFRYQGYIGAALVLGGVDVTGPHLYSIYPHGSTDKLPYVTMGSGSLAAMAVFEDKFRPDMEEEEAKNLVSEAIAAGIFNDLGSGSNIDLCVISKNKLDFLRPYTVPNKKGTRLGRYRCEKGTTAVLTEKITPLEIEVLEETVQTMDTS

[12] = Inhibition of Plasmodium falciparum 20S proteasome beta 5 subunit chymotrypsin-like activity using fluorogenic peptide Ac-WLA-AMC as substrate in presence of PA28alpha incubated for 1 to 2 hrs by fluorescence microplate reader assay
[13] = Selectivity index, ratio of LD50 for cytotoxicity against human HepG2 cells to LD50 for antiplasmodial activity against Plasmodium falciparum 3D7 sorbitol-treated ring stage; format: toxicity, cell-based; settings: read-out: Selectivity Index

Structure (SMILES) | IC50 [1] [nM] | inhibition [2] | IC50 [3] [nM] | LC50 (Plasmodium falciparum [4]) [nM] | IC50 [5] [nM] | IC50 [6] [nM] | LC50 (Plasmodium falciparum [7]) [nM] | inhibition [8] | IC50 [9] [nM] | IC50 [10] [nM] | IC50 [11] [nM] | IC50 [12] [nM] | selectivity ratio [13]
CC(C)C[C@H](NC(=O)[C@H](Cc1ccccc1)NC(=O)Cc1ccc(O)cc1)B(O)O | 1.3 | inactive | 600 | 180 | 60 | 52 | 160 | Active | 5 | 300 | 680 | 10 | 0.7
Cc1ccc(S(=O)(=O)N[C@@H](CC(=O)NCC(C)(C)C)C(=O)N[C@@H](Cc2ccccc2)C(=O)N[C@@H](CC(C)C)B(O)O)cc1 | 5 | Active | 1780 | 210 | 70 | 1600 | 190 | Active | 29 | 130 | 440 | 16 | 4
CC(=O)N1CCC[C@@H]1C(=O)N[C@@H](C)C(=O)N[C@@H](Cc1ccccc1)B(O)O | 28 | Active | 3190 | 900 | > 10000 | 3400 | 820 | Active | 8 | > 10000 | > 10000 | 1500 | 56
